Data on 93 molecules can be found in PubChem BioAssay AID704 (The Scripps Research Institute Molecular Screening Center, 2007).

The campaign covered roughly 97,000 compounds. About 770 (0.79%) were called active. The sample as a whole holds a higher share of actives than the screen did. A number with no mark means an inactive call.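 Rule for the calls: active = inhibition above the screen-wide mean plus 3 SD (cut at about 35% in these data); inactive = the rest.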

Protein Rev (Human immunodeficiency virus type 1 group M subtype B (isolate WMJ22)), sequence (P05866 whole entry, looked up): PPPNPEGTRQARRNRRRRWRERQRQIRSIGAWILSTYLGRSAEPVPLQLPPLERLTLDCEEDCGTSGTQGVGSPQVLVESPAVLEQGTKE

The target of the assay is Protein Rev (Human immunodeficiency virus type 1 group M subtype B (isolate WMJ22)) (UniProt P05866). The assay can be described thus: HIV-1 Rev-RRE binding inhibitors, primary screen, biochemical, FRET, protein-RNA interaction (AID 704). The note with it: Rev peptide-RRE RNA binding, at 8 µM, active compounds read high. The method, boiled down:
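assay system = Cy5-tagged RRE RNA duplex with fluorescein-tagged Rev peptide | incubation = 5 + 15 min at 25 °C | also added = labelled Rev peptide | measure = % inhibition of FRET ratio versus controls | benchmarks = DMSO wells as 0% and neomycin B wells as 100% inhibition | measured by = FRET fluorescence readout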
One may read the inhibition as the change of the read-out against control, counted positive when it falls. `CC(C)OCCCNc1nc2c(c(=O)n(Cc3ccccc3F)c(=O)n2C)n1C`: the inhibition was 8.58%.

As to `CCN1C(=O)C(CC(=O)Nc2cc(C)ccc2C)SC1=Nc1ccc(S(N)(=O)=O)cc1` (stereo not drawn), the inhibition is 9.41%. For the molecule `Cc1c(-c2ccccc2)cn2c1-c1ccc(C)n1CC2`, the inhibition is 47.1% (active).

Take `O=c1c2ccccc2nc2n1C(CSc1ccc(Cl)cc1)CN2` (stereo not drawn): the inhibition was 6.92%. For the molecule `Cc1ccc(Sc2cc(N3CCOCC3)nc(-c3ccccc3)n2)cc1`, the inhibition was 12.8%.

As for `CC1CCN(C(=O)CN(c2ccc(Oc3ccccc3)cc2)S(C)(=O)=O)CC1`, the inhibition is 2.29%. To `CCCCCCCCOC1OC(CO)C(O)C(O)C1NC(C)=O` (stereo not drawn) belongs -1.01%. To `CC(=O)Nc1ccc(OCC(O)CN2CCN(c3ccccc3Cl)CC2)cc1` (stereo not drawn) belongs -0.14%; to `CCCCCCc1cc2cc(-c3nnc(-c4ccccc4)o3)c(=O)oc2cc1O`, 136% [fluorescence artefact?] (active); to `CCN(CC)C(=O)CSc1nnc(C2CCCCC2)o1`, -0.19%.

On to `CCC(C)n1c(-c2cc(OC)c(OC)c(OC)c2)nc2nc3ccccc3nc21` (stereo not drawn), for which the inhibition was 2.36%.

In the case of `CCCCn1c(=S)[nH]c2cc(S(=O)(=O)N3CCCCC3)ccc21`, the inhibition was 1.26%. As for `Cc1cccc(NC(=O)CSc2nc3c(c(=O)[nH]2)CCCC3)c1C`, the figure is 5.45%. On to `Cc1nn(-c2ccccn2)c2c1C(c1ccncc1)C1=C(CC(C)(C)CC1=O)N2` (stereo not drawn), for which the inhibition is 12.1%.

On to `CN(C)c1ccc(/C=C2\NC(=S)N(Cc3ccccc3)C2=O)cc1`, for which the inhibition was 136% [fluorescence artefact?] (active). Turning to `Brc1ccc(C2=CC(c3ccco3)n3ncnc3N2)cc1` (stereo not drawn), the inhibition was 124% [fluorescence artefact?] (active). For `CCC(=O)N(Cc1ccccc1)c1ccccn1`, the inhibition is 7.11%.

In the case of `COc1cccc(C(=O)Nc2ccc(N3CCCC3)cc2)c1`, the inhibition was 9.26%. `COc1cccc(OC)c1C(=O)Nc1ccc(N2CCCCC2)cc1`: the inhibition is 4.3%. With `CCOC(=O)c1sc(NC(=O)c2ccncc2)nc1C`, the inhibition was 4.33%. On to `Cc1cc(C)n(C(=O)CCNC(=O)c2ccccc2Cl)n1`, for which the inhibition is 4.01%. As for `COC(=O)C(C)n1cnc2c(nnn2-c2cccc(Cl)c2)c1=O` (stereo not drawn), the inhibition is 3.58%. For `COc1cccc(/C=N/NC(=O)c2cccc([N+](=O)[O-])c2)c1OS(=O)(=O)c1ccc(C)cc1`, the inhibition is 11.5%. For `COc1ccc(CNC(=O)c2c(C)cc(=O)oc2C)cc1OC`, the inhibition was 10.2%. As to `Cc1[nH]c2ccccc2c1C(=O)COC(=O)C(C)C`, the inhibition was 2.32%.

For `Cc1cc(=O)oc(C)c1C(=O)NCc1ccc(F)cc1`, the inhibition is 8.7%. `Cc1ccc(S(=O)(=O)C(C#N)c2nc3ccccc3nc2N2CCCC2)cc1C` (stereo not drawn): the inhibition is 80% [fluorescence artefact?] (active). For the molecule `CCOc1cc(/C=C2/N=C(c3ccc(C(C)(C)C)cc3)OC2=O)cc(Cl)c1OS(C)(=O)=O`, the inhibition is -2.97%. Turning to `OC(COCCC12CC3CC(CC(C3)C1)C2)CN1CCCCC1` (stereo not drawn), the inhibition is -1.79%.

For `CCOc1ccc(C(O)Cc2nc3ccccc3n2C)cc1` (stereo not drawn), the inhibition was -0.15%.

`c1ccc(-c2csc(N3CCc4ccccc4C3)n2)cc1`: the inhibition was 3.58%.

Take `Cc1ccc(Cc2cnc(NC(=O)/C(C#N)=C/c3ccc(-c4cccc([N+](=O)[O-])c4)o3)s2)cc1`: the inhibition is 5.73%.

Regarding `CC(C)c1ccc(C(=O)NCCCc2ccccc2)cc1`, the inhibition is 16.8%.

On to `OC(COc1ccc2c(c1)CCC2)CN1CCN(c2cccc(Cl)c2)CC1` (stereo not drawn), for which the inhibition is 13.2%. As to `CCCNC(=O)CN(Cc1ccccc1F)S(=O)(=O)c1ccc(C)cc1`, the inhibition was 8.11%. As for `CN1/C(=C\C=C2\N=C(c3ccc(F)cc3)OC2=O)C(C)(C)c2ccccc21`, the figure is 48.7% (active). With `C=CCC(NCc1ccco1)c1ccc(OC)cc1` (stereo not drawn), the inhibition was 2.12%.

`Cc1ccc(-n2c(CNc3ccc(F)cc3)nnc2SCC(=O)N2CCOCC2)cc1`: the inhibition is 5.16%. `COC(=O)C1=C(C)NC(=O)NC1/C=C/c1ccccc1` (stereo not drawn): the inhibition is 7.27%.

For `CNC(=O)/C(=C\C=C\c1ccccc1)NC(=O)c1ccc([N+](=O)[O-])cc1`, the inhibition was 3.26%.

For `CC(=O)Nc1ccc(S(=O)(=O)N2CCN(C(=O)c3ccccc3F)CC2)cc1`, the inhibition was 4.25%. As for `Cn1c2c(c(=O)n(C)c1=O)C(c1cccc([N+](=O)[O-])c1)Nc1ccccc1O2` (stereo not drawn), the figure is 0.04%. For the molecule `CCOC(=O)c1c(NC(=S)NC(=O)c2ccco2)sc2c1CCCC2`, the inhibition was 0.19%.

Consider `CCOCCOCCC(C(=O)O)P(=O)(c1ccccc1)c1ccccc1` (stereo not drawn), for which the inhibition is 0.47%. Regarding `Cn1c(SCC(=O)N2CCCc3ccccc32)nc2ccccc2c1=O`, the inhibition was 3.69%.

On to `CC(=O)Nc1cccc(Oc2cc(C#N)c(C#N)cc2N2CCOCC2)c1`, for which the inhibition is 5.35%. For `CCOC(=O)c1cc2n(c1C)-c1ccccc1C2=O`, the inhibition is 7.43%. `O=C1c2ccccc2C(=O)c2c1cccc2N1CCN(Cc2ccccc2)CC1`: the inhibition is 10.8%.

For the molecule `Cc1ccc(NC(=O)Nc2ccc3oc(C)nc3c2)cc1`, the inhibition was 7.33%. As for `O=C(CC12CC3CC(CC(C3)C1)C2)Nc1ccc2c(c1)COC2=O`, the figure is 11.5%. Regarding `COc1ccc(-n2nc(C(=O)NCC(=O)Nc3cccc(C)n3)c3ccccc3c2=O)cc1`, the inhibition is 6.83%.

`O=c1oc2cc(O)ccc2cc1-c1ccc(F)cc1`: the inhibition is 10.2%.

For the molecule `Cc1nn(CCOc2ccccc2)c(=O)n1-c1ccccc1F`, the inhibition is 5.48%. Consider `CC(C)CCNC(=O)Cn1c(=O)oc2cc(S(=O)(=O)N3CC(C)CC(C)C3)ccc21` (stereo not drawn), for which the inhibition was 4.77%. To `CCOC(=O)CSc1nc2c(sc(=S)n2CCc2ccccc2)c(=O)n1Cc1ccco1` belongs 7.11%; to `COC(=O)c1c(-c2cccs2)csc1NC(=O)CSc1ncnc2sc(C)c(C)c12`, 6.95%; to `Cc1cc2c(c(=O)n1Cc1ccco1)C(c1ccccc1)C(C#N)=C(N)O2` (stereo not drawn), 7.8%. As for `N#CC1=C(N)C(C#N)(C#N)[C@H](c2ccsc2)[C@H]2COCC=C12`, the figure is 35.5%; as for `CC(=O)Oc1ccc(NC(=O)CCC2CCCCC2)c(C(=O)O)c1`, -1.47%; as for `Cc1c(C(=O)OC(C)C)sc(NC(=O)c2cccnc2)c1C#N`, 27.8%. For the molecule `COc1ccc(N(CC(=O)NC2CCCCC2)S(=O)(=O)c2c(C)[nH]c(=O)[nH]c2=O)cc1`, the inhibition is -2.97%. As to `CN(C)CCNC(=O)Nc1cccc(Cl)c1Cl`, the inhibition was 2.97%. To `COC(=O)C1=C(C)N=C2SC(C)C(=O)N2C1/C=C/c1ccccc1` (stereo not drawn) belongs 4.63%; to `CCOc1nnc(C)c2c(C)n(-c3cccc(Cl)c3)nc12`, 53.5% (active).

Consider `COc1nc(NC2CCCCC2)nc(N2CCCCCC2)n1`, for which the inhibition was 2.85%. Take `O=C(Cc1c[nH]c2ccccc12)OCCOC(=O)Cc1c[nH]c2ccccc12`: the inhibition is 3.26%. For the molecule `CS(=O)(=O)N1CCN(c2cccc(Cl)n2)CC1`, the inhibition was 3.87%. As for `CC(C)OC(=O)CN1C(=O)C(=O)c2ccccc21`, the figure is 9.74%; as for `Cc1ccc(-c2nnc(C)c(N3CC(C)OC(C)C3)n2)cc1` (stereo not drawn), 5.11%.

For `Clc1ccc(-n2nnnc2CN2CCCCC2)cc1Cl`, the inhibition was 1.19%. As for `CCOC(=O)C1=C(CN2CCc3ccccc32)NC(=O)NC1c1ccc(Cl)cc1` (stereo not drawn), the inhibition is 10.3%. Turning to `CCCCOC(=O)Cn1c(=O)n(CC(=O)OCCCC)c2cc(C)ccc21`, the inhibition was 3.29%.

On to `COC(=O)C1=C(C)Nc2ncnn2C1c1ccco1` (stereo not drawn), for which the inhibition is 3.56%. On to `COc1cnc(SCc2ccc(Cl)c(Cl)c2)nc1Cl`, for which the inhibition is 10%. As to `CCN(CC)c1ccc2cc(C(=O)O)c(=O)oc2c1`, the inhibition was 11%.

With `CCc1nnc(NC(=O)c2cccs2)s1`, the inhibition was 7.76%.

As to `Cn1nc(C(F)(F)F)c(C(=O)Nc2cccc(C(F)(F)F)c2)c1SCc1ccc(Cl)cc1`, the inhibition was 9.7%.

As to `Cc1nc(-c2ccccc2)sc1-c1nc(-c2ccccc2)ncc1S(=O)(=O)c1ccccc1`, the inhibition is 2.59%. In the case of `O=C(Nc1nccs1)C1CCN(S(=O)(=O)c2ccc(Cl)c(C(F)(F)F)c2)CC1`, the inhibition was 11.3%.

Regarding `O=C(Nc1ccccc1-c1nnn(CC(=O)N2CCCc3ccccc32)n1)c1cccc(Cl)c1`, the inhibition is 13.6%.

`COC(=O)C1=C(C)NC2=C(C(=O)c3ccccc32)C1c1ccc(-c2ccc(C(=O)O)cc2)o1` (stereo not drawn): the inhibition is 41.7% (active). Regarding `CCc1ccc2nc3sc(C(=O)Nc4nnc(CC)s4)c(N)c3cc2c1`, the inhibition was 89.2% [fluorescence artefact?] (active). For `CCN1CC=C2C(C#N)=C(N)C(C#N)(C#N)[C@H](c3ccoc3)[C@H]2C1`, the inhibition was 61.7% (active). For `CCOC(=O)N1CC=C2C(C#N)=C(N)C(C#N)(C#N)[C@H](c3cccs3)[C@H]2C1`, the inhibition was 29.8%.

Take `Cc1[nH]n(-c2ccccc2)c(=O)c1CCOC(=O)c1ccc(C(F)(F)F)cc1`: the inhibition is 3.64%. As to `CCOC(=O)c1ccccc1NS(=O)(=O)c1ccc(OC)cc1`, the inhibition is 17.8%. Turning to `CCCn1c(O)c(CN2CCCC(C)C2)c(C)c(C#N)c1=O` (stereo not drawn), the inhibition was 42.6% (active). In the case of `CCOc1cccc(-n2nnnc2-c2ccc(OC)cc2)c1`, the inhibition is 1.17%. As to `CCC(c1nnnn1C(C)(C)C)N(Cc1cc2cccc(C)c2n2nnnc12)C1CCCC1` (stereo not drawn), the inhibition is 7.78%.

For `CCOC(=O)N1CCN(c2c(NCCCN3CCCC(C)C3)c(=O)c2=O)CC1` (stereo not drawn), the inhibition is 1.25%. Take `CS(=O)(=O)n1nc(-c2ccccc2)nc1NCc1ccco1`: the inhibition was 7.66%.

In the case of `CCCCNC(=O)OC(C)CNC(=O)OC` (stereo not drawn), the inhibition is -1.24%. Regarding `O=C(C1=C(O)C(=O)N(c2ncccn2)C1c1cccs1)c1ccco1` (stereo not drawn), the inhibition was 46.5% (active).
